Assay [1] deals with NIH3T3. Put plainly: Antiproliferative activity against mouse NIH3T3 cells after 72 hrs. To be noted: NIH3T3, 72 h.
The subject of assay [2] is NIH3T3. Briefly: Antiproliferative activity against mouse NIH3T3 cells transfected with H-RAS oncogene after 72 hrs. To be noted: NIH3T3, 72 h.
The test system of assay [3] is NIH3T3. Put plainly: Antiproliferative activity against mouse NIH3T3 cells expressing RET C634R mutant associated with MEN2A syndrome after 72 hrs. To be noted: NIH3T3, 72 h.
Assay [4] addresses Proto-oncogene tyrosine-protein kinase receptor Ret (Homo sapiens, UniProt P07949). Put plainly: Inhibition of recombinant RET active protein by immunoblotting. A general note: Immunoblotting shows a protein as a band on a membrane.
The subject of assay [5] is NIH3T3. Briefly: Inhibition of RET oncoprotein expression in mouse NIH3T3 cells transfected with RET C634R mutant associated with MEN2A syndrome at 2.5 to 10 uM after 24 hrs by Western blot. Format: functional, cell-based. In a few lines: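 NIH3T3MEN2A cells were exposed to compound or to DMSO vehicle for 24 h. Whole-cell lysates were Western blotted with anti-Ret (H300) and anti-phospho-Ret (Y1062) antibodies. Actin served as the loading control, and a lysate of untreated parental NIH3T3 cells was run alongside.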

The structures appear in SMILES notation. The source made the active and inactive calls. The rule behind the calls is not given here. Where only a bound is given, the exact number is not on record here.

Sequence of Proto-oncogene tyrosine-protein kinase receptor Ret (P07949 whole entry): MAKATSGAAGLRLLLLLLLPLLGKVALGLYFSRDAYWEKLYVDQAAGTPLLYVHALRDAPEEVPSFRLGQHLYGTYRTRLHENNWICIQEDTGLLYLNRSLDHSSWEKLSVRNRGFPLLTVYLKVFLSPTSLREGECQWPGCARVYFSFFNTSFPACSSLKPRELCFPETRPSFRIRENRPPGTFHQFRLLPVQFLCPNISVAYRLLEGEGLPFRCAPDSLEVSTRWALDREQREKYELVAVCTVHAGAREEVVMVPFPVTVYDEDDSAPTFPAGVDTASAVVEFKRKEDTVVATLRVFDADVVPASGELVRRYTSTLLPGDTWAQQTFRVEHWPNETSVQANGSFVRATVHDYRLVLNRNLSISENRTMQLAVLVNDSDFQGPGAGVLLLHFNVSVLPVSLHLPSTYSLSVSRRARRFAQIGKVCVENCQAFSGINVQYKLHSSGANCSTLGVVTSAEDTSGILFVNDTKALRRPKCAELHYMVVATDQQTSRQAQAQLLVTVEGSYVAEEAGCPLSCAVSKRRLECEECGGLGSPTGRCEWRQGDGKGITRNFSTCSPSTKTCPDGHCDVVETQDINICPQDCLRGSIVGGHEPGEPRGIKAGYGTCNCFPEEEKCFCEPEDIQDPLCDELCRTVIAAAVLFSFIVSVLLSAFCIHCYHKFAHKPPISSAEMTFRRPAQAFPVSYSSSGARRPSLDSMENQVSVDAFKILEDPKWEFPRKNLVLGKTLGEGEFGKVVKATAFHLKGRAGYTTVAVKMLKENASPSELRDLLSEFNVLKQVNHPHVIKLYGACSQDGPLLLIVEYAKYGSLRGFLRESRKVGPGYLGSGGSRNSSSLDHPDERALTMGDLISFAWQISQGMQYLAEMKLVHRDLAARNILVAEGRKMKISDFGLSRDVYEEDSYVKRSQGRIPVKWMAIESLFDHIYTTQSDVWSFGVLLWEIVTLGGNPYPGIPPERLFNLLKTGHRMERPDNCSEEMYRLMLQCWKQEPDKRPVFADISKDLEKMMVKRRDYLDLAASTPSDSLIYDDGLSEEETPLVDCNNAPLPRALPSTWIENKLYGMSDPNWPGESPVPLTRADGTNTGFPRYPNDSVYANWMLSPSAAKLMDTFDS

The term IC50 denotes the concentration that gives 50% inhibition. For the compound `COc1ccc2c(c1)c1c(-c3ccc(O)cc3)c[nH]c(=O)c1n2C`, the IC50 with NIH3T3 [1] is 25 µM; with NIH3T3 [2] it was over 30 µM; with NIH3T3 [3], 12.2 µM.

Take `COc1cc2c3c(-c4cccc(O)c4)c[nH]c(=O)c3n(C)c2cc1OC`: the 50% inhibitory concentration (IC50) in assay [4] worked out at 90 nM; in the assay with NIH3T3 [1] it was 6.7 µM; in the assay with NIH3T3 [2], 6.1 µM; in the assay on NIH3T3 [3], 3.2 µM.

As for `COc1cc2c3c(-c4ccccc4)c[nH]c(=O)c3n(C)c2cc1OC`, the IC50 was 250 nM in assay [4], 17.8 µM with NIH3T3 [1], 13.8 µM in the assay on NIH3T3 [2] and 3.3 µM in the assay on NIH3T3 [3].

Regarding `COc1cc2c3c(n(C)c2cc1OC)C(=O)NCC=C3`, the IC50 with NIH3T3 [3] came to 7.8 µM.

Take `COc1cc2c3c(-c4ccc(O)cc4)c[nH]c(=O)c3n(Cc3ccccc3)c2cc1OC`: the 50% inhibitory concentration (IC50) in the assay with NIH3T3 [1] was found to be 17.7 µM; in the assay on NIH3T3 [3], 7.5 µM.

Regarding `Cn1c2ccccc2c2c(-c3ccc(O)cc3)c[nH]c(=O)c21`, the values for the IC50 in the assay on NIH3T3 [1], in the assay on NIH3T3 [2] and in the assay with NIH3T3 [3] were over 30 µM, over 30 µM and 17.3 µM, respectively.

Regarding `COc1cc2c3ccn(Cc4ccccc4)c(=O)c3n(C)c2cc1OC`, the results for the IC50 (in assay [4]; with NIH3T3 [3]) were over 600 nM and 15.9 µM, respectively.

In turn, `COc1cc2[nH]c3c(=O)[nH]c(-c4ccccc4)cc3c2cc1OC` registered a concentration for half-maximal inhibition (IC50) in the assay with NIH3T3 [3] of 13.3 µM.

Compound `COc1cc2c3c(n(C)c2cc1OC)C(=O)N(C)CC=C3c1ccc(O)cc1` yielded a concentration for half-maximal inhibition (IC50) in the assay on NIH3T3 [3] of 18.4 µM.

Take `COc1cc2c3c(n(C)c2cc1OC)C(=O)NCC=C3c1ccc(O)cc1`: in the assay on NIH3T3 [3], the IC50 is 14.4 µM.

In the case of `COc1cc2c3c(n(C)c2cc1OC)C(=O)NCC=C3C`, in the assay with NIH3T3 [3], the IC50 amounted to 16.7 µM.

Consider `COc1ccc(CN2CC=C(c3ccc(O)cc3)c3c(n(C)c4cc(OC)c(OC)cc34)C2=O)cc1`, for which the IC50 in the assay on NIH3T3 [3] stood at 6.8 µM.

Take `COc1cc2[nH]c3c(c2cc1OC)C(c1ccc(O)cc1)=CCNC3=O`: the IC50 with NIH3T3 [3] was determined as 19.8 µM.

Compound `COc1cc2c3cc(-c4ccccc4)[nH]c(=O)c3n(C)c2cc1OC` displayed an IC50 with NIH3T3 [3] of 34.4 µM.

Consider `COc1cc2[nH]c3c(=O)[nH]cc(-c4ccc(O)cc4)c3c2cc1OC`, for which the concentration for half-maximal inhibition (IC50) is 110 nM in assay [4], 13.9 µM with NIH3T3 [1], 13.5 µM in the assay with NIH3T3 [2] and 4.7 µM in the assay on NIH3T3 [3].

For the compound `COc1ccc(C2=CCNC(=O)c3c2c2cc(OC)c(OC)cc2n3C)cc1`, inhibition in the assay on NIH3T3 [3] was half-maximal at 9.9 µM (IC50).

For the compound `COc1cc2c3c(C)c[nH]c(=O)c3n(C)c2cc1OC`, the half-maximal inhibitory concentration (IC50) in assay [4] was over 600 nM; with NIH3T3 [1], 10.6 µM; in the assay on NIH3T3 [3] it was 5.6 µM.

Regarding `COc1cc2c3c(-c4ccc(O)cc4)c[nH]c(=O)c3n(C)c2cc1OC`, the result in the assay with NIH3T3 [5] was Active. The IC50 in the assay on NIH3T3 [1] is 7.2 µM; with NIH3T3 [2], 6.6 µM; in the assay on NIH3T3 [3] it was 1.95 µM.
